High-throughput results from PubChem.
The full list was thinned out, with hits kept by preference.
KDM4C inh: inhibitors of GASC-1 (KDM4C) histone demethylase, primary screen, biochemical, single concentration HTS; GST-KDM4C 2-372, H3K9me3 peptide, LANCE TR-FRET; inhibition, % at 12.5 µM; 96,000 tested, 0.15% active;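 active means mean replicate inhibition above about 25%, with at least 55% of replicates also reaching it, limit read from the data, passing the limit was not always enough; inconclusive means only one of those two conditions met; inactive means neither condition met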
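System: N-terminal GST-fused human GASC-1 (KDM4C) fragment, residues 2-372 / Amount: 10 nM GST-KDM4C in enzyme reaction / Also added: H3K9me3 peptide with Fe(II)/2OG / Times: 30 min demethylation and 1 h detection at room temperature / Signal: LANCE TR-FRET / Read-out basis: Fall in 671/618 emission ratio as inhibition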
Pf Dd2 growth: P. falciparum Dd2 growth inhibitors, primary screen, SYBR Green fluorescence, single dose replicates; 94,000 tested, 2.3% active; AID 1159554, 2015; 72 h; active compounds read low; activity change, % at 10 µM; in the data active means activity change below about -80%; inconclusive means no clear call, values can overlap the other calls
IDH1 mut inh: inhibitors of IDH1 R132H reductase, primary screen, biochemical, plate reader, single point; inhibition, % at 10 µM; diaphorase/resazurin fluorescence, 60 min; 70,000 tested, 0.18% active; in the data active means inhibition above about 34%; inconclusive means no clear call, values can overlap the other calls; inactive means below about 11%
Target sequence (O75874 whole entry R132H): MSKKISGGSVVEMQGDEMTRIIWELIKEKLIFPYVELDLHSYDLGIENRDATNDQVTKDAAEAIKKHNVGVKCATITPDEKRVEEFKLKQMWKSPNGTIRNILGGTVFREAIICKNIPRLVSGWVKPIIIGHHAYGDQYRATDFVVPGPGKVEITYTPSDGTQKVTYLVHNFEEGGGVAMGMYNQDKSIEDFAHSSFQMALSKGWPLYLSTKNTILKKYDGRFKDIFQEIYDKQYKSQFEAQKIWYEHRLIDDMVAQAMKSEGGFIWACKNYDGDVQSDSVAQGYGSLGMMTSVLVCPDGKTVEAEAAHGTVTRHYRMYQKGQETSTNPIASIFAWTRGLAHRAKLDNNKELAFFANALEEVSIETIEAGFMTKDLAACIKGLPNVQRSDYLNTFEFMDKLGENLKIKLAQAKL
Hits are given with their value; 0 = inactive; ? = inconclusive; - = no result shown.

SMILES	KDM4C inh	Pf Dd2 growth	IDH1 mut inh
CCCC(=O)N1CCC2(CC1)CN(C(=O)C1CCCC1)[C@@H](CO)c1[nH]c3cc(OC)ccc3c12	0	0	-
Cc1c(NC(=O)COc2ccc([N+](=O)[O-])cc2)cccc1-c1nc2ccccc2[nH]1	-	-	0
CN1CCCCN2[C@@H](CO)[C@H](c3ccc(-c4ccccc4)cc3)[C@@H]2C1	0	0	-
C[C@@H]1CCCCO[C@H](CN(C)C(=O)Nc2cccc3ccccc23)[C@H](C)CN([C@@H](C)CO)C(=O)c2cc(NC(=O)Nc3ccccc3)ccc2O1	0	0	0
C[C@@H]1CN([C@H](C)CO)C(=O)c2cccc(NS(=O)(=O)c3ccc(F)cc3)c2O[C@H]1CN(C)Cc1ccc(C(=O)Nc2ccccc2N)cc1	0	0	0
COc1ccc(S(=O)(=O)N(C)C[C@@H]2Oc3ccc(NC(=O)Cc4cn(C)c5ccccc45)cc3CC(=O)N([C@H](C)CO)C[C@@H]2C)cc1	0	0	0
CO[C@@H]1CN(C)C(=O)c2ccc(NC(=O)Nc3cccc(Cl)c3)cc2OC[C@H](C)NC[C@H]1C	0	0	0
CN(C)CCCNC(=O)C[C@@H]1CC[C@@H]2[C@@H](COc3ccc(NC(=O)C4CCC4)cc3C(=O)N2C)O1	0	0	-
O=C(C[C@@H]1C[C@@H]2c3cc(NC(=O)Nc4ccccc4)ccc3O[C@@H]2[C@H](CO)O1)NCc1ccccc1	0	0	0
COc1ccccc1-c1cnc2c(c1)C(=O)N([C@H](C)CO)C[C@H](C)[C@@H](CN(C)C)O2	0	0	0
CO[C@@H]1CN(C)C(=O)c2ccc(NC(=O)c3ccc(-c4ccccc4)cc3)cc2OC[C@@H](C)NC[C@H]1C	0	-86.8	-
CCCC(=O)Nc1ccc2c(c1)C(=O)N(C)C[C@@H](OC)[C@@H](C)CN(Cc1cncnc1)[C@H](C)CO2	0	0	0
C[C@H]1CCCCO[C@H](CN(C)C(=O)Nc2ccc(C(F)(F)F)cc2)[C@@H](C)CN([C@@H](C)CO)C(=O)c2cc(NC(=O)C3CCCCC3)ccc2O1	0	-84.4	-
Cc1ccc(S(=O)(=O)N(C)C[C@@H]2OCCCC[C@@H](C)Oc3ccc(NC(=O)C4CCCCC4)cc3C(=O)N([C@H](C)CO)C[C@@H]2C)cc1	0	-88.5	-
COc1ccc(S(=O)(=O)Nc2ccc3c(c2)CC(=O)N([C@@H](C)CO)C[C@H](C)[C@H](CN(C)S(=O)(=O)c2ccc(C)cc2)O3)cc1	0	-86.2	0
COc1ccc(S(=O)(=O)N(C)C[C@H]2OCCCC[C@@H](C)Oc3ccc(NC(=O)Nc4ccc5c(c4)OCO5)cc3C(=O)N([C@@H](C)CO)C[C@H]2C)cc1	0	-85	-
C[C@@H]1CN([C@@H](C)CO)C(=O)c2c(c3ccccc3n2C)-c2ccccc2CO[C@@H]1CN(C)S(=O)(=O)c1ccccc1	0	0	0
COc1ccc2c3c(n(C)c2c1)[C@H](CO)NCC31CCN(S(=O)(=O)c2cccc(C)c2)CC1	0	0	-
C[C@H](O)C#Cc1ccc2c(c1)O[C@H](CN(C)Cc1cncnc1)[C@@H](C)CN([C@@H](C)CO)S2(=O)=O	0	0	0
CCCN(C)C[C@H]1OCCCC[C@H](C)Oc2ccc(NS(=O)(=O)c3ccc(C)cc3)cc2C(=O)N([C@H](C)CO)C[C@H]1C	0	-86	0
COc1ccc2c3c([nH]c2c1)[C@H](CO)N(Cc1cc(F)ccc1F)CC31CN(C(=O)CN(C)C)C1	0	?	-
C/C=C/c1ccc2c(c1)O[C@@H](CN(C)Cc1ccncc1)[C@@H](C)CN([C@@H](C)CO)S2(=O)=O	0	0	0
C[C@@H]1CN([C@@H](C)CO)S(=O)(=O)c2ccc(-c3cccc(C(=O)N(C)C)c3)cc2O[C@H]1CN(C)Cc1ccc2c(c1)OCO2	0	-82.4	0
C[C@@H]1CCCCO[C@H](CN(C)C(=O)Nc2cccc3ccccc23)[C@H](C)CN([C@H](C)CO)C(=O)c2cc(NC(=O)Cc3ccccc3)ccc2O1	0	-84.2	0
COc1ccc(CN(C)C[C@H]2OCCCC[C@@H](C)Oc3ccc(NC(=O)Nc4cccc5ccccc45)cc3C(=O)N([C@@H](C)CO)C[C@H]2C)cc1	0	-89	-
C[C@H]1OC(=O)c2c(O)ccc(O)c2[C@H]1O	-	-	0
C[C@@H](O)C#Cc1ccc2c(c1)O[C@@H](CN(C)Cc1cncnc1)[C@@H](C)CN([C@@H](C)CO)S2(=O)=O	36	0	34
